Screening data from PubChem.
In the library only some 3.1% were active in any assay of this set; here they are far more common.
SUMO HTRF inh – blocks human SUMOylation mediated by UBC9; 0.36% of 290,000 active; P63279; inhibition, % at 35 µM; AID 2006; HTRF SUMOylation assay, SAE1/SAE2 + UBC9, in vitro; in the data active means inhibition above about 50%, passing the limit was not always enough
Target sequence (P63279 whole entry, looked up): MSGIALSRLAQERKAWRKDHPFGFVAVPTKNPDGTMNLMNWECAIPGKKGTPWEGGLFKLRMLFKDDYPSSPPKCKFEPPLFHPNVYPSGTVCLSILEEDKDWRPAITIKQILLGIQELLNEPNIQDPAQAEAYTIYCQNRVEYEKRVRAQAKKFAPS
VIM-2 inhibitor – blocks Pseudomonas aeruginosa VIM-2 metallo-beta-lactamase. purified VIM-2, nitrocefin hydrolysis, epi-absorbance fluorescence. inhibition, % at 5.6 µM. 0.89% of 290,000 active. AID 1527;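 active means inhibition above the mean of all tested compounds plus 3 SD, cutoff set per screening run, cut at about 7.5% in these data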;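 further: red hydrolysis product quenches plate fluorescence so inhibitors raise well fluorescence; 0% = enzyme with DMSO and 100% = DMSO without enzyme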
HCV core dimer – HCV core protein dimerization inhibition | AID 1899 | inhibition, % at 5 µM | 0.33% of 300,000 active | TR-FRET GST/Flag-core106 dimerization, 1536-well;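 active means inhibition above the mean of all tested compounds plus 3 SD, set per screening campaign, cut at about 45% in these data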
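Test system: GST/Flag-tagged HCV core106 proteins; Medium: KF-containing HEPES buffer, pH 7.45, DTT, CHAPS, BSA; Times: compound-protein-antibody incubation 4 h at 22.5 °C; Detection: TR-FRET 671 and 617 nm emission; Benchmarks: wells lacking GST-core106 and wells with excess unlabelled core106.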
IMP-1 inh-1 – inhibitors of Pseudomonas aeruginosa IMP-1 metallo-beta-lactamase; 0.45% of 290,000 active; inhibition, % at 5.6 µM; purified IMP-1, nitrocefin hydrolysis, epi-absorbance fluorescence;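 active means inhibition above the mean plus 3 SD of all compounds in the same screening run, cut at about 4.5% in these data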;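 further: 0% = IMP-1 with DMSO and 100% = DMSO wells lacking enzyme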
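Assay system: purified recombinant IMP-1 beta-lactamase. Input: IMP-1 0.2 nM before substrate addition. Buffer or medium: Zinc- and detergent-supplemented HEPES buffer, pH 7.1. Schedule: 25 °C, 15 min preincubation, 25 min reaction. Signal: Epi-absorbance fluorescence, 480 nm excitation, 530 nm emission. Evaluation: percent inhibition from optical density relative to buffer-blank wells.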
NS3 helicase inh – HCV NS3 helicase inhibition; NS3 helicase DNA unwinding, Cy5 molecular beacon fluorescence; 0.56% of 290,000 active; inhibition, % at 10.9 µM;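 active means inhibition above the mean of all tested compounds plus 3 SD, set per campaign, cut at about 35% in these data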;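 further: 0% = DMSO wells and 100% = thioflavine S control wells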
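System: Hepatitis C virus NS3 helicase domain fragment enzyme | Reagent: Annealed dual-labelled DNA beacon duplex, ATP-started | Compound dosing: 10.9 µM single point, 0.8% DMSO | Incubation: 1 h reaction at 25 °C, ATP-initiated | Technique: Cy5 fluorescence | Evaluation: Percent inhibition from t60/t0 fluorescence ratio | Benchmarks: Low DMSO, high thioflavine S at 110 µM | Replication: Singlicate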
PHOSPHO1 block – blocks human PHOSPHO1 phosphatase activity; Q8TCT1; recombinant PHOSPHO1, absorbance phosphatase assay; inhibition, % at 13.3 µM; 1.1% of 290,000 active; AID 1565; in the data active means inhibition above about 60%
Target sequence (Q8TCT1 whole entry, looked up): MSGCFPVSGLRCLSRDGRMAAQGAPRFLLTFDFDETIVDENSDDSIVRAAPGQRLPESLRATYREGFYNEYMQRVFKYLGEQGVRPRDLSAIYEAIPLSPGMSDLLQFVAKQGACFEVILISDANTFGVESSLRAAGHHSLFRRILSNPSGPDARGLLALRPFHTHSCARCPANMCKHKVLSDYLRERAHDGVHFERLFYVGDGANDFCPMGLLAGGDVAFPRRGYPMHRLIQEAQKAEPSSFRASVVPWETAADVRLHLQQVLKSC
IMP-1 inh-2 – selectivity counter-screen for VIM-2 inhibitors: IMP-1 metallo-beta-lactamase inhibitors. shares compounds with VIM-2 inhibitor. purified IMP-1, nitrocefin hydrolysis, epi-absorbance fluorescence. inhibition, % at 5.6 µM. 1,300 tested, under 10 active; call rule not given here;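 further: 0% = enzyme with vehicle and 100% = vehicle without enzyme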
VIM-2 FRET ctr – VIM-2 FRET inhibition, artifact counter-screen | shares compounds with VIM-2 inhibitor | purified VIM-2, CCF2 FRET substrate hydrolysis | 23% of 1,300 active | inhibition, % at 5.6 µM;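 active means inhibition above the mean of all tested compounds plus 3 SD, cut at about 19% in these data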;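 further: 0% = VIM-2 plus DMSO and 100% = no enzyme wells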
TEM-1 counter – blocks E. coli TEM-1 beta-lactamase in VIM-2 selectivity screen. inhibition, % at 5.6 µM. shares compounds with VIM-2 inhibitor. 3% of 1,300 active. Purified TEM-1, nitrocefin hydrolysis, epi-absorbance fluorescence. AID 1866;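 active means inhibition above that campaign's mean inhibition plus 3 SD, cut at about 0.46% in these data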;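 further: 0% = TEM-1 with DMSO and 100% = TEM-1 with 100 µM potassium clavulanate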
Target sequence (P62593 whole entry, looked up): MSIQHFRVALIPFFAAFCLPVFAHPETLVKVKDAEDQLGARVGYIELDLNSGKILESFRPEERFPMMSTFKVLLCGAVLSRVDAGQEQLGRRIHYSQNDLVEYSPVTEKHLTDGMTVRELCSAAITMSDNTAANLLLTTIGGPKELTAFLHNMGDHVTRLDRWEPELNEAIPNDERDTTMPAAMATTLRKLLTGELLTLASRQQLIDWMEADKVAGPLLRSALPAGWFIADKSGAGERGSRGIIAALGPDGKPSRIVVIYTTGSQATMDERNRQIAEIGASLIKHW
VIM-2 inh conf – confirmation of P. aeruginosa VIM-2 metallo-beta-lactamase inhibitors; shares compounds with VIM-2 inhibitor; purified VIM-2, nitrocefin hydrolysis, epi-absorbance; inhibition, % at 5.6 µM; 96% of 1,300 active;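 active means inhibition of the VIM-2 beta-lactamase enzyme above about 11% from the earlier first-round screen, limit read from the data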;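 further: 0% = VIM-2 with DMSO and 100% = buffer wells without enzyme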
The depositor's hits bear a star.

Screening CCn1c2ccc(C)cc2c2nnc(SCCN3CCCCC3)nc21 returned SUMO HTRF inh -5.6, VIM-2 inhibitor 26.4*, HCV core dimer 2.9, IMP-1 inh-1 -4.1, NS3 helicase inh -6.9, PHOSPHO1 block 36.0, IMP-1 inh-2 -3.3, VIM-2 FRET ctr 3.4, TEM-1 counter -6.8 and VIM-2 inh conf 34.8*.
`CC1C(=O)N2CCCc3cc(NC(=O)C(=O)NCCc4ccc(F)cc4)cc1c32` (stereo unspecified) gave HCV core dimer -0.1.
Screening CC(=O)N[C@H]1[C@H](OC2CCCCC2)O[C@H](COC(C)=O)[C@@H](OC(C)=O)[C@@H]1OC(C)=O returned SUMO HTRF inh -0.8, VIM-2 inhibitor -3.6, HCV core dimer -6.2, IMP-1 inh-1 -1.1, NS3 helicase inh 2.0 and PHOSPHO1 block -9.9.
O=C(COc1cc2oc(=O)c3c(c2cc1Cl)CCC3)NCC(O)c1ccccc1 (stereo unspecified) was read as SUMO HTRF inh 8.8, VIM-2 inhibitor 13.9*, HCV core dimer -11.8, IMP-1 inh-1 -2.5, NS3 helicase inh 8.9, PHOSPHO1 block 15.4, IMP-1 inh-2 -2.2, VIM-2 FRET ctr 2.4, TEM-1 counter -5.5 and VIM-2 inh conf 26.2*.
`Cc1ccc(O)c(C(=O)c2cc(C#N)c(=O)n(CC3CCCO3)c2)c1` (stereo unspecified) gave SUMO HTRF inh 21.3, VIM-2 inhibitor -0.9, HCV core dimer 8.4, IMP-1 inh-1 -2.6, NS3 helicase inh 18.5 and PHOSPHO1 block 19.9.
For Cc1cc(OCC(=O)Nc2ccc(CN3CCOCC3)cc2)c2c(C)c(C)c(=O)oc2c1 the results were SUMO HTRF inh -3.3, VIM-2 inhibitor 32.9*, HCV core dimer 6.7, IMP-1 inh-1 -1.3, NS3 helicase inh -47.4, PHOSPHO1 block -3.7, IMP-1 inh-2 -4.3, VIM-2 FRET ctr -0.9, TEM-1 counter -8.4 and VIM-2 inh conf 40.3*.
CC1CCCCN1CCNC(=O)C1CC(=O)N(c2ccc(F)c(Cl)c2)C1 (stereo unspecified) was read as SUMO HTRF inh 16.4, VIM-2 inhibitor -5.7, HCV core dimer -6.2, IMP-1 inh-1 -2.8, NS3 helicase inh -6.5 and PHOSPHO1 block -3.3.
Cc1ccc(-n2nc3c(=O)n(CCCC(=O)NCC(C)c4ccccc4)nc(C)c3c2C)cc1 (stereo unspecified) was read as VIM-2 inhibitor -1.8, HCV core dimer -0.8, IMP-1 inh-1 -2.8, NS3 helicase inh -1.4 and PHOSPHO1 block 24.0.
CC(=O)N1CN(CCCn2ccnc2)Cc2c1sc1c2CCCC1 was read as SUMO HTRF inh 9.2, VIM-2 inhibitor 26.5*, HCV core dimer 0.4, IMP-1 inh-1 -5.0, NS3 helicase inh 10.4, PHOSPHO1 block 4.6, IMP-1 inh-2 -2.4, VIM-2 FRET ctr -7.8, TEM-1 counter -5.2 and VIM-2 inh conf 46.1*.
Cc1c(C)c2cc(Cl)c(OCC(=O)NCCCn3ccnc3)cc2oc1=O was read as SUMO HTRF inh 19.1, VIM-2 inhibitor 27.9*, HCV core dimer -0.3, IMP-1 inh-1 -0.8, NS3 helicase inh -3.4, PHOSPHO1 block -9.6, IMP-1 inh-2 -3.5, VIM-2 FRET ctr -11.2, TEM-1 counter -2.5 and VIM-2 inh conf 37.7*.
`O=[N+]([O-])C(/C=C(/Cl)[N+](=O)[O-])=C(N1CCCCC1)N1CCCCC1` gave SUMO HTRF inh 19.3, VIM-2 inhibitor -2.6, HCV core dimer -0.3, IMP-1 inh-1 -2.6, NS3 helicase inh -7.5 and PHOSPHO1 block 23.7.
For O=C(NC(=S)Nc1ccccc1N1CCCC1)c1cccc(F)c1 the results were SUMO HTRF inh 4.1, VIM-2 inhibitor 13.5*, HCV core dimer -1.6, IMP-1 inh-1 -2.2, NS3 helicase inh 1.1, PHOSPHO1 block -109.3, IMP-1 inh-2 -4.1, VIM-2 FRET ctr 18.9*, TEM-1 counter -9.2 and VIM-2 inh conf 5.8.
`CCN(CC(=O)NC1CCS(=O)(=O)C1)S(=O)(=O)c1ccccc1Cl` (stereo unspecified) gave SUMO HTRF inh 10.7, VIM-2 inhibitor 0.2, HCV core dimer -2.2, IMP-1 inh-1 -1.1, NS3 helicase inh -6.6 and PHOSPHO1 block 33.5.
Screening COc1ccccc1C(=O)Nc1nnc(SCC(=O)NCc2ccco2)s1 returned SUMO HTRF inh 20.7, VIM-2 inhibitor 46.4*, HCV core dimer 5.7, IMP-1 inh-1 -2.4, NS3 helicase inh 4.3, PHOSPHO1 block 17.8, IMP-1 inh-2 -2.4, VIM-2 FRET ctr 70.2*, TEM-1 counter -6.1 and VIM-2 inh conf 52.6*.
For CCOC(=O)c1ccccc1N/C=C1\CCCCC1=O the results were SUMO HTRF inh -6.6, VIM-2 inhibitor 13.8*, HCV core dimer 4.7, IMP-1 inh-1 -2.5, NS3 helicase inh 0.4, PHOSPHO1 block 7.7, IMP-1 inh-2 -1.7, VIM-2 FRET ctr 23.9*, TEM-1 counter -4.0 and VIM-2 inh conf 26.6*.
Screening O=C(CSc1nnc(NC(=O)c2ccccc2F)s1)NCc1ccc(F)cc1 returned SUMO HTRF inh 10.9, VIM-2 inhibitor 37.9*, HCV core dimer -1.1, IMP-1 inh-1 -0.5, NS3 helicase inh -1.1, PHOSPHO1 block 46.5, IMP-1 inh-2 -2.7, VIM-2 FRET ctr 61.2*, TEM-1 counter -6.2 and VIM-2 inh conf 44.3*.
CSCCCN1CCCC(CO)(Cc2ccccc2F)C1 (stereo unspecified) was read as SUMO HTRF inh -6.3, VIM-2 inhibitor 1.1, HCV core dimer -8.4, IMP-1 inh-1 -0.7, NS3 helicase inh -1.0 and PHOSPHO1 block 19.3.
For CN1CCN(S(=O)(=O)c2ccc(NC(=S)NC(=O)c3ccccc3)cc2)CC1 the results were SUMO HTRF inh 0.9, VIM-2 inhibitor 34.2*, HCV core dimer 0.1, IMP-1 inh-1 0.4, NS3 helicase inh -4.4, PHOSPHO1 block -43.0, IMP-1 inh-2 -2.4, VIM-2 FRET ctr -1.8, TEM-1 counter -6.1 and VIM-2 inh conf 63.0*.
For Cc1ccc2nc(C)c(C)nc2c1N the results were SUMO HTRF inh -9.4, VIM-2 inhibitor 20.0*, HCV core dimer -7.2, IMP-1 inh-1 0.5, NS3 helicase inh 5.2, PHOSPHO1 block -12.8, IMP-1 inh-2 -2.7, VIM-2 FRET ctr -4.7, TEM-1 counter -5.5 and VIM-2 inh conf 31.3*.
`Cc1c(OCC(=O)N2CCC(C(N)=O)CC2)ccc2c3c(c(=O)oc12)CCC3` gave SUMO HTRF inh 13.3, VIM-2 inhibitor 22.8*, HCV core dimer 0.8, IMP-1 inh-1 -3.8, NS3 helicase inh 9.9, PHOSPHO1 block 34.3, IMP-1 inh-2 -2.1, VIM-2 FRET ctr 1.9, TEM-1 counter -18.7 and VIM-2 inh conf 43.3*.
